Active and inactive are the calls of the source. The calls are words filed in the database; no cut-off is given here.
Experiments:
[1] = tested on: HeLa; test: Induction of apoptosis in human HeLa cells assessed as early apoptotic cells at 0.10 uM after 24 hrs by annexin V-FITC/propidium iodide staining-based flow cytometric method (reference value: 2.31%); format: functional
[2] = tested on: HeLa; test: Induction of apoptosis in human HeLa cells assessed as late apoptotic cells at 0.15 uM after 24 hrs by annexin V-FITC/propidium iodide staining-based flow cytometric method (reference value: 0.15%); format: functional
[3] = tested on: HeLa; test: Cell cycle arrest in human HeLa cells assessed as accumulation at sub G1 phase at 0.20 uM after 24 hrs by propidium iodide staining-based flow cytometric method (reference value: 7.6%); format: functional
[4] = molecular target: Tubulin; test: Inhibition of tubulin (unknown origin) polymerization after 40 mins by fluorescence assay; format: protein-complex assay, Homo sapiens
Outline: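 Fluorescence-based kit assay. Compounds, in duplicate, were warmed 1 min at 37 °C, then cold tubulin mix was added (2 mg/mL tubulin in 80 mM PIPES pH 6.9, 2.0 mM MgCl2, 0.5 mM EGTA, 1.0 mM GTP, 15% glycerol). Assembly was read at ex 360/em 450 nm each minute for 1 h at 37 °C; 0.1% DMSO vehicle. IC50 is the concentration halving assembly extent at 40 min, from four concentrations.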

[5] = tested on: HeLa; test: Cell cycle arrest in human HeLa cells assessed as accumulation at S phase at 0.25 uM after 24 hrs by propidium iodide staining-based flow cytometric method (reference value: 10.3%); format: functional
[6] = tested on: HeLa; test: Cell cycle arrest in human HeLa cells assessed as accumulation at G2/M phase at 0.10 uM after 24 hrs by propidium iodide staining-based flow cytometric method (reference value: 19.9%); format: functional
[7] = tested on: HeLa; test: Antiproliferative activity against human HeLa cells after 72 hrs by MTT assay; format: functional, cell-based
Outline: (§1)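 HeLa and SMMC-7721 cells in log phase were seeded at 4000-6000 cells/well. After 24 h, quadruplicate wells were treated with a series of concentrations for 72 h. DMSO stocks were 5 mmol/L, with final DMSO below 0.1%. MTT (10 mg/mL in PBS) was added for 4 h, medium replaced with DMSO, and OD read at 490 nm. IC50 came from at least five concentrations; mean and SD of at least three independent experiments.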

[8] = tested on: HeLa; test: Induction of apoptosis in human HeLa cells assessed as cell shrinkage at 0.10 to 0.20 uM by microscopic method; format: functional, cell-based
Outline: (§2)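 Morphology of HeLa cells was examined by light microscopy after 24 h exposure to 0.10, 0.15 or 0.20 μM, or 0.1% DMSO, alongside the annexin V/PI experiment.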

[9] = tested on: HeLa; test: Induction of apoptosis in human HeLa cells assessed as plasmatorrhexis at 0.10 to 0.20 uM by microscopic method; format: functional, cell-based; outline: as §2
[10] = tested on: HeLa; test: Induction of apoptosis in human HeLa cells assessed as early apoptotic cells at 0.15 uM after 24 hrs by annexin V-FITC/propidium iodide staining-based flow cytometric method (reference value: 2.31%); format: functional
[11] = tested on: HeLa; test: Cell cycle arrest in human HeLa cells assessed as accumulation at S phase at 0.20 uM after 24 hrs by propidium iodide staining-based flow cytometric method (reference value: 10.3%); format: functional
[12] = tested on: HeLa; test: Cell cycle arrest in human HeLa cells assessed as accumulation at sub G1 phase at 0.10 uM after 24 hrs by propidium iodide staining-based flow cytometric method (reference value: 7.6%); format: functional
[13] = tested on: HeLa; test: Induction of apoptosis in human HeLa cells assessed as viable cells at 0.10 uM after 24 hrs by annexin V-FITC/propidium iodide staining-based flow cytometric method (reference value: 97.39%); format: functional; conditions: read-out: Activity
[14] = tested on: HeLa; test: Cell cycle arrest in human HeLa cells assessed as accumulation at G2/M phase at 0.15 uM after 24 hrs by propidium iodide staining-based flow cytometric method (reference value: 19.9%); format: functional
[15] = tested on: HeLa; test: Induction of apoptosis in human HeLa cells assessed as late apoptotic cells at 0.10 uM after 24 hrs by annexin V-FITC/propidium iodide staining-based flow cytometric method (reference value: 0.15%); format: functional
[16] = tested on: HeLa; test: Cell cycle arrest in human HeLa cells assessed as accumulation at G0/G1 phase at 0.20 uM after 24 hrs by propidium iodide staining-based flow cytometric method (reference value: 62.2%); format: functional
[17] = tested on: HeLa; test: Cell cycle arrest in human HeLa cells assessed as accumulation at G2/M phase after 24 hrs by propidium iodide staining-based flow cytometric method; format: functional
[18] = tested on: HeLa; test: Induction of apoptosis in human HeLa cells assessed as early apoptotic cells at 0.20 uM after 24 hrs by annexin V-FITC/propidium iodide staining-based flow cytometric method (reference value: 2.31%); format: functional
[19] = tested on: HeLa; test: Cell cycle arrest in human HeLa cells assessed as accumulation at G0/G1 phase at 0.25 uM after 24 hrs by propidium iodide staining-based flow cytometric method (reference value: 62.2%); format: functional
[20] = tested on: K562; test: Antiproliferative activity against human K562 cells after 72 hrs by MTT assay; format: functional, cell-based; conditions: K562, 72 h
Outline: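 K562 cells were grown in RPMI 1640 with 10% FBS at 37 °C in 5% CO2, then seeded at 4000-6000 cells/well. Quadruplicate wells were exposed to drug for 72 h, with final DMSO below 0.1%. After 4 h with MTT, solubilizer (10% SDS, 5% isobutyl alcohol, 0.01 M HCl) was added for 12 h, then OD read at 490 nm. IC50 came from at least five concentrations; mean and SD of at least three experiments.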

[21] = tested on: HeLa; test: Disruption of microtubule network in human HeLa cells after 24 hrs by Hoechst 33342 staining-based immunofluorescence microscopic method; format: cell-based
Outline: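 HeLa cells were plated at 4000 per well for 24 h, then exposed for 24 h to vehicle or drug (0.1-0.2 μM). Fixation was 4% paraformaldehyde, 10 min, 4 °C, then 0.1% Triton X-100, 5 min, and 1% BSA block, 1 h. Staining used anti-α-tubulin (1:100, 12 h, 4 °C), then FITC anti-mouse IgG (1:100, 30 min, 37 °C), with Hoechst 33342 for nuclei. Imaged by fluorescence microscopy.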

[22] = tested on: HeLa; test: Cell cycle arrest in human HeLa cells assessed as accumulation at S phase at 0.15 uM after 24 hrs by propidium iodide staining-based flow cytometric method (reference value: 10.3%); format: functional
[23] = tested on: HeLa; test: Induction of apoptosis in human HeLa cells assessed as membrane blebbing at 0.10 to 0.20 uM by microscopic method; format: functional, cell-based; outline: as §2
[24] = tested on: HeLa; test: Cell cycle arrest in human HeLa cells assessed as accumulation at sub G1 phase at 0.15 uM after 24 hrs by propidium iodide staining-based flow cytometric method (reference value: 7.6%); format: functional
[25] = tested on: HeLa; test: Induction of apoptosis in human HeLa cells assessed as viable cells at 0.20 uM after 24 hrs by annexin V-FITC/propidium iodide staining-based flow cytometric method (reference value: 97.39%); format: functional; conditions: read-out: Activity
[26] = tested on: HeLa; test: Cell cycle arrest in human HeLa cells assessed as accumulation at S phase at 0.10 uM after 24 hrs by propidium iodide staining-based flow cytometric method (reference value: 10.3%); format: functional
[27] = tested on: SMMC-7721; test: Antiproliferative activity against human SMMC7721 cells after 72 hrs by MTT assay; format: functional, cell-based; conditions: SMMC-7721, 72 h; outline: as §1

COC(=O)c1ccc2c(c1)NC(=O)CN2C(=O)c1cc(OC)c(OC)c(OC)c1
Activity [1]: 12.1% | Activity [2]: 9.95% | Activity [3]: 32.9% | IC50 [4]: 3970 nM | Activity [5]: 8.3% | Activity [6]: 21.8% | IC50 [7]: 126 nM | Activity [8]: Active | Activity [9]: Active | Activity [10]: 16.5% | Activity [11]: 8% | Activity [12]: 13.1% | viability at 0.1 µM [13]: 76.1% | Activity [14]: 29.2% | Activity [15]: 7.87% | Activity [16]: 18.4% | Activity [17]: Dose-dependent effect | Activity [18]: 17.05% | Activity [19]: 13.8% | IC50 [20]: 164 nM | Activity [21]: Dose-dependent effect | Activity [22]: 8.3% | Activity [23]: Active | Activity [24]: 31.6% | viability at 0.2 µM [25]: 62.2% | Activity [26]: 9.9% | IC50 [27]: 71 nM

From ChEMBL document CHEMBL4251573, “Synthesis and biological evaluation of N-substituted 3-oxo-1,2,3,4-tetrahydro-quinoxaline-6-carboxylic acid derivatives as tubulin polymerization inhibitors” (Eur J Med Chem, 2018)
